From ChEMBL document CHEMBL4004846, “Synthesis and antitrypanosomal activities of novel pyridylchalcones” (Eur J Med Chem, 2017)
Active and inactive are the calls of the source. The rule behind the calls is not given here.

Tests used:
Leishmania donovani [1] = assay: Antileishmanial activity against Leishmania donovani HU3 amastigote forms infected in CD-1 mouse macrophages at 10 uM after 2 to 3 days by Giemsa staining based microscopic method relative to control; format: functional
[2] = test system: Trypanosoma brucei rhodesiense; assay: Antitrypanosomal activity against Trypanosoma brucei rhodesiense STIB900 after 72 hrs by Alamar blue assay; format: functional; details: STIB900, 72 h
In short: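 T. b. rhodesiense STIB 900 bloodstream forms (1 x 10³ per well) incubated with 3-fold serial drug dilutions from DMSO stocks (20 mM) diluted in medium, 37°C, 5% CO2, 72 h, in triplicate. Drug-free controls and medium-only blanks were included. Alamar Blue was then added for 2-4 h and fluorescence read at ex 530/em 580 nm. IC50 is the mean of two independent experiments.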

[3] = Selectivity index, ratio of IC50 for human KB cells to IC50 for Trypanosoma brucei rhodesiense STIB900; format: toxicity; details: read-out: Ratio IC50
In short: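 SI is calculated as the KB-cell IC50 divided by the T. b. rhodesiense STIB900 IC50.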

KB = assay: Cytotoxicity against human KB cells after 72 hrs by Alamar blue assay; format: cell-based
In short: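 Human nasopharyngeal carcinoma KB cells were grown in RPMI 1640 with 10% heat-inactivated foetal calf serum at 37°C and 5% CO2. Monolayers were exposed to compounds for 72 h. Alamar Blue was then added for 2-4 h and fluorescence read at 530/580 nm. IC50 was derived by sigmoidal regression from the mean of two independent triplicate experiments.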

Leishmania donovani [4] = assay: Antileishmanial activity against Leishmania donovani HU3 amastigote forms infected in CD-1 mouse macrophages at 30 uM after 2 to 3 days by Giemsa staining based microscopic method relative to control; format: functional

Structure (SMILES) | IC50 [2] | Activity (Leishmania donovani [1]) | selectivity ratio [3] | IC50 (KB) | inhibition at 30 µM (Leishmania donovani [4])
O=C(/C=C/c1cccnc1)c1cccnc1 | 1.02 µM | inactive | 17 | 17 µM | –
O=C(/C=C/c1ccncc1)c1cccc(Br)c1 | 0.65 µM | inactive | 36 | 23.7 µM | –
O=C(/C=C/c1cccnc1)c1ccc2c(c1)OCO2 | 4.83 µM | inactive | 12 | 59.4 µM | –
O=C(/C=C/c1cccnc1)c1ccccc1Br | 37.8 µM | inactive | > 8 | > 300 µM | –
O=C(CC(CC(=O)c1cccc(Br)c1)c1cccnc1)c1cccc(Br)c1 | 12.2 µM | inactive | 15 | 181 µM | –
O=C(/C=C/c1ccccn1)c1cccc(Br)c1 | 0.4 µM | inactive | 37 | 14.7 µM | –
O=C(/C=C/c1ccccc1)c1cccc(Br)c1 | 0.96 µM | inactive | 19 | 18.4 µM | 13.8%
COc1cc([C@@H]2c3cc4c(cc3[C@H](O)[C@H]3COC(=O)[C@H]23)OCO4)cc(OC)c1OC [PODOFILOX] | – | – | – | 0.058 µM | –
O=C(/C=C/c1cccc(Br)c1)c1cccnc1 | 0.69 µM | inactive | 63 | 43.7 µM | –

Now from value to compound, other results behind:

IC50 [2] | Structure (SMILES) | Activity (Leishmania donovani [1]) | selectivity ratio [3] | IC50 (KB) | inhibition at 30 µM (Leishmania donovani [4])
0.98 µM | COc1ccc(C(=O)/C=C/c2cccnc2)cc1OC | inactive | 24 | 22.8 µM | –
0.29 µM | O=C(/C=C/c1cccnc1)c1cccc(Br)c1 | inactive | 47 | 13.5 µM | 39.7%
0.34 µM | O=C(/C=C/c1cccnc1)c1ccc(Br)cc1 | inactive | 23 | 7.9 µM | 11.6%
0.72 µM | O=C(/C=C/c1cccnc1)c1ccccc1 | inactive | 11 | 7.7 µM | –
0.41 µM | COc1cccc(C(=O)/C=C/c2cccnc2)c1 | inactive | 6 | 2.3 µM | –
1.15 µM | O=C(/C=C/c1cccnc1)c1cccc(O)c1 | inactive | 19 | 21.7 µM | –
0.94 µM | COc1ccc(C(=O)/C=C/c2cccnc2)cc1 | inactive | 23 | 21.7 µM | –
0.62 µM | O=C(/C=C/c1cccnc1)c1cccc(Cl)c1 | inactive | 21 | 12.7 µM | 2.7%
0.72 µM | O=C(/C=C/c1cccnc1)c1ccc(F)c(F)c1 | inactive | 29 | 20.7 µM | –
1.14 µM | COc1ccccc1C(=O)/C=C/c1cccnc1 | inactive | 20 | 22.7 µM | –
